From PubChem
UHRF1 MBD2 ctr = UHRF1 methylated DNA binding inhibitors, primary screen, counter-screen for MBD2 inhibitor project, biochemical, TR-FRET, human UHRF1, single concentration | 370,000 tested, 0.75% active | UHRF1 binding to methylated oligo | inhibition, % at 4.4 µM | E3 ubiquitin-protein ligase UHRF1 (Homo sapiens), Q96T88; in the data active means inhibition above about 21%;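 further: UHRF1 SRA domain binding a hemimethylated CpG hairpin DNA probe; 0% = median of test compound wells and 100% = reference inhibitor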
DNMT1 block = human DNMT1 methyltransferase inhibitors, primary screen, biochemical, molecular beacon, fluorescence, HinP1I cleavage, uHTS; inhibition (reported as % activation of signal), % at 10 µM; 360,000 tested, 0.83% active; DNA (cytosine-5)-methyltransferase 1 (Homo sapiens), P26358; in the data active means inhibition above about 50%
SUMO1-SIM PPI = modulators of SUMO1 protein-protein interactions, primary screen, biochemical, uHTS; Small ubiquitin-related modifier 1 (Homo sapiens), P63165; SUMO1 binding to a labelled peptide, TR-FRET, 1 h; inhibition, % at 20 µM; 360,000 tested, 0.33% active; AID 602429, 2012; in the data active means inhibition above about 37%
Target sequence (P63165 whole entry, looked up): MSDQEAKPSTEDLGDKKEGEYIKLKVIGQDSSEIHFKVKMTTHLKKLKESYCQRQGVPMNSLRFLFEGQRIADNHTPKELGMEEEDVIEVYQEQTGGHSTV
MBD2 inh = inhibitors of MBD2 binding to methylated DNA, primary screen, biochemical, TR-FRET, DNA-binding domain, human; AID 686964, 2013; MBD2 binding to methylated oligonucleotide; 370,000 tested, 0.31% active; inhibition, % at 4.4 µM; in the data active means inhibition above about 13%
Target sequence (Q9UBB5 whole entry, looked up, the tested form may be a part): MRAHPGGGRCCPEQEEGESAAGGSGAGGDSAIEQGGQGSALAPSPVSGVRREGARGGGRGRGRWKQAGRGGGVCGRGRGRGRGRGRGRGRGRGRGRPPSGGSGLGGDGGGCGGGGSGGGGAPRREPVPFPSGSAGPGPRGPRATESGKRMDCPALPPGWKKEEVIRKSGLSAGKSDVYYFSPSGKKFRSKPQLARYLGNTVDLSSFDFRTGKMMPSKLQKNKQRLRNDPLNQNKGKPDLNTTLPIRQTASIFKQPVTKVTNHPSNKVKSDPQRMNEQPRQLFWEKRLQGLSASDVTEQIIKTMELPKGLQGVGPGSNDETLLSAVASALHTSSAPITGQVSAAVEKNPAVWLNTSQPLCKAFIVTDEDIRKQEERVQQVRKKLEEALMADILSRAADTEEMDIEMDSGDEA
Pemphigus Ab inh = inhibitors of pemphigus antibody binding to DSG3, primary screen, biochemical, bead-based, flow cytometry, scFv-GFP; DSG3-coupled beads, scFv-anti-DSG3-GFP binding; stronger effect = lower value; binding (percent of control), % at 10 µM; 310,000 tested, 0.48% active; AID 588358, 2011; Desmoglein-3 (Homo sapiens), P32926;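 active means binding more than 3 SD below its plate's average and above zero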;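 further: hits lower antibody fragment binding to DSG3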
NS3 helicase inh = inhibitors of HCV NS3 helicase, primary screen, biochemical, Cy5 molecular beacon fluorescence | Hepatitis C virus NS3 helicase | NS3 helicase DNA unwinding | inhibition, % at 10.9 µM | 290,000 tested, 0.56% active | AID 1800, 2009;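 active means inhibition above the mean of all tested compounds plus 3 SD, set per campaign, cut at about 35% in these data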;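 further: 0% = DMSO wells and 100% = thioflavine S control wells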
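Material: hepatitis C virus NS3 helicase domain fragment enzyme; measured by: Cy5 fluorescence, 0 and 60 min reads; control set: DMSO and thioflavine S; incubation: 60 min unwinding reaction at 25 °C after ATP addition; read-out basis: % inhibition from 60/0 min fluorescence ratio, DMSO 0%, thioflavine S 100%; repeats: singlicate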
Active calls of the source: *; . = no result given. The list is not random: actives were taken first. Their share in the collection is about 2.5%.

SMILES	UHRF1 MBD2 ctr	DNMT1 block	SUMO1-SIM PPI	MBD2 inh	Pemphigus Ab inh	NS3 helicase inh
O=S1(=O)N[C@H](Cc2ccccc2)COc2cccc(N3CCCCC3)c21	22.5*	.	.	7.4	.	.
CC1=C(C(=O)N(C)C)CC(CC(=O)NCCc2ccccn2)C(=O)N1CCCN1CCCC1=O (stereo not given)	25.2*	8.1	2.3	3.4	113.9	.
CCOc1ccc(NC(=S)N2CCC(C(=O)c3ccc(F)cc3)CC2)cc1	0.4	-1.1	2.4	3.8	126.2	.
Cc1cc(-c2csc(NC(=O)c3ccc(=O)n(C)n3)n2)c(C)n1CC1CCCO1 (stereo not given)	.	-27.4	7.2	.	95.0	17.5
COc1ccc(NC(=S)N2CCC(C(=O)c3ccc(OC)cc3)CC2)cc1	-0.4	-0.4	3.9	1.8	113.8	7.4
CC(C)N(CC#CCC1(O)c2ccccc2-c2ccccc21)CCO	28.1*	8.6	2.2	12.0	87.7	6.6
CC(C)c1ccccc1NS(=O)(=O)N(C)C	-2.1	-7.3	-1.1	-1.5	49.4*	3.0
Cc1ccc(NC(=O)CSc2nc3nn(-c4ccccc4)c(=O)c-3c3n2CCCCC3)cc1F	2.5	-9.8	-12.2	-1.6	102.7	.
COc1ccc(-c2nc3c(C)cc(Br)cn3c2CC2CCCCC2)cc1OC	23.5*	-1.2	-1.7	9.9	.	.
CC1Cc2ccccc2N1C(=O)c1cccnc1 (stereo not given)	-1.2	-4.0	1.5	-2.4	97.7	10.9
Cc1[nH]nc2c1C(c1ccc(-c3ccccc3C#N)o1)C(C#N)=C(N)O2 (stereo not given)	.	-10.4	-18.2	.	85.6	9.4
CS(=O)(=O)N1CCc2cc(C(=O)N3CCN(c4ccccc4F)CC3)ccc21	23.2*	0.9	-1.2	5.2	102.1	2.2
Cc1[nH]c2ccccc2c1/C=N/n1cnnc1	-0.8	0.3	-2.8	-0.6	109.5	-3.0
COc1ccc(CCNC(=O)c2ccc3c(c2)OCO3)cc1	-1.5	1.5	10.2	2.5	.	9.5
COc1ccccc1NC(=S)NC(=O)c1c(-c2ccccc2Cl)noc1C	23.8*	-6.9	-0.1	2.1	80.5	-9.9
CN(C)CCn1nnnc1SCC1=C(C(=O)O)N2C(=O)[C@@H](NC(=O)Cc3csc(N)n3)[C@H]2SC1	39.1*	2.8	11.8	9.3	.	.
CCN(CC)C(=O)C1CCCN(C(=O)c2oc3ccc(C)cc3c2C)C1 (stereo not given)	1.4	0.1	1.1	-0.3	101.7	-3.0
O=c1c2ccccc2sn1-c1cccc(Cl)c1	1.2	1.3	17.1	0.9	40.5*	.
CN(CC12CC3CC(CC(C3)C1)C2)C(=O)c1ccco1	1.1	3.7	2.3	-0.6	100.7	-0.3
O=C(O)c1cccc(-n2sc3ccccc3c2=O)c1	16.6	14.1	6.5	6.1	60.8*	.
Cc1ccc(-c2nc(N)s[n+]2-c2ccccc2)cc1	4.3	0.8	2.7	-1.7	80.6	-1.2
O=C(NC1CCCCC1)c1nn2c(C(F)(F)F)cc(-c3ccco3)nc2c1Br	-5.2	26.2	-5.6	-0.9	101.3	2.5
COC(=O)CCCC1=CC2=CC(=O)C(C)(OC(=O)c3cccs3)C(=O)C2=CN1CCN1CCOCC1 (stereo not given)	-3.2	-6.2	-17.6	-1.4	100.8	.
COc1ccc(Cl)cc1NC(=O)Cn1c(=O)n2nc(C)nc2c2ccccc21	70.0*	0.8	3.0	3.0	111.5	16.3
O=C(Cn1nnc(-c2ccccc2F)n1)NCc1ccco1	1.8	3.8	1.9	-3.2	103.3	3.0
SMILES	UHRF1 MBD2 ctr	DNMT1 block	SUMO1-SIM PPI	MBD2 inh	Pemphigus Ab inh	NS3 helicase inh
O=C(Nc1ccc(Br)cc1)c1ccc2ncsc2c1	-0.1	-4.7	-12.5	-6.5	.	-5.4
CCOC(=O)C(=O)c1csc(NC(=O)COc2ccc(N(C)S(=O)(=O)c3ccc(F)cc3)cc2)n1	-2.1	-0.9	0.7	-3.6	73.2*	2.9
O=c1c2c3c(sc2ncn1-n1cccc1)CCCCC3	16.7	2.5	-4.6	9.6	100.8	-3.8
Cc1ccc(C(=O)N(CC(=O)NC2CCCC2)Cc2cccs2)s1	1.5	2.1	-1.1	-0.2	76.1*	-8.3
CN(C)CCOC(C)(c1ccccc1)c1ccccn1 (stereo not given)	65.6*	1.0	3.3	-1.1	.	-3.6
O=C(NNc1ccccc1Br)C(=O)n1ccc2ccccc21	66.1*	1.0	-3.1	-3.3	126.5	-9.0
CC(=O)c1c(C)[nH]c(C(=O)CN2CCN(S(=O)(=O)c3ccccc3[N+](=O)[O-])CC2)c1C	-3.7	-1.7	-4.9	-5.4	97.2	.
CC1CCCN(C(=S)Nc2ccc(S(=O)(=O)N3CCCCC3)cc2)C1 (stereo not given)	-0.9	-0.1	3.6	-3.9	.	-21.6
COc1ccc(/C=C(\NC(=O)c2ccccc2)C(=O)NCc2ccco2)cc1OC	-1.9	1.6	-1.7	-9.3	109.5	-5.2
Cc1ccc(N2CCN(C(=O)c3nn(C)c4c3CS(=O)(=O)c3ccccc3-4)CC2C)cc1 (stereo not given)	2.2	1.7	0.5	-3.8	98.4	-5.0
Cc1ccccc1N(CC(=O)N1CCN(Cc2ccccc2)CC1)S(C)(=O)=O	20.9*	-5.0	-4.8	6.9	100.7	.
Cc1ccc(N2C(=O)CC(Cc3cc(C)cc(C)c3)C2=O)cc1 (stereo not given)	23.6*	1.2	3.8	10.6	110.3	-6.8
C=CCOc1ccccc1CN1CCC(C(=O)Nc2cccc(-c3ccn[nH]3)c2)CC1	-1.8	-8.4	-3.9	-0.2	106.9	-13.8
COc1cc(C(=O)Nc2cccc(NC(=O)c3cccs3)c2)cc(OC)c1OC	1.1	-2.4	10.8	1.6	103.2	-7.4
CCOc1cc(OCC)cc(C(=O)N2CCC[C@@H]2C(=O)N2CCC[C@H]2C(=O)NCc2ccccc2)c1	0.5	.	.	-1.5	.	.
Cc1ccc(NC(=O)CSc2nnc(NC(=O)c3ccco3)s2)cc1	-0.4	0.7	-0.4	-1.8	5.9*	5.6
Cc1cc(Br)cn2c(Cc3cccc(Cl)c3)c(-c3cccc(Cl)c3)nc12	15.8	.	-7.5	8.9	.	.
